From ChEMBL document CHEMBL1143730, “Probing the bioactive constituents from chemotypes of the sponge Psammocinia aff. bulbosa” (J Nat Prod, 2007)
In brackets after ≈: the same amount, converted by molar mass.

Columns and labels:
HCT-116 [1] = assay: Survivability of human HCT116 cells assessed as cell kill at >=3 ng/mL after 2 hrs; format: functional
HCT-116 [2] = assay: Survivability of human HCT116 cells assessed as cell kill at >= 2 ng/mL after 24 hrs; format: functional
HCT-116 [3] = assay: Survivability of human HCT116 cells assessed as cell kill at >=120 pg/mL after 168 hrs; format: functional
Mus musculus = assay: Toxicity in SCID mouse at 125 ug/kg bolus injection; format: organism-based; conditions: in vivo, 0.125 mg/kg
Outline: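 HCT-116 tumor-bearing SCID mice (>17 g, 5 per group). Single intravenous tail-vein bolus of 125 μg/kg (drug at […], 0.25 mL) started 1 day after subcutaneous inoculation of 10⁶ cells. Vehicle was DMSO diluted 1:1 with Cremophor–propylene glycol (40:60), then ≥20-fold in saline. Mice were monitored until sacrifice at day 30.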

HCT-116 [4] = assay: Antitumor activity in human HCT116 tumor-bearing SCID mouse at 62 ug/kg bolus injection after 23 days relative to control; format: functional
Outline: (§1)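 SCID mice (>17 g, weights within 5 g) implanted subcutaneously with 10⁶ tissue-culture-derived HCT-116 cells, 5 per group. Starting 1 day after inoculation, a single intravenous tail-vein bolus (drug at […], 0.25 mL) was given in DMSO diluted 1:1 with Cremophor–propylene glycol (40:60), then ≥20-fold in saline. Tumor weight followed daily. Minimum %T/C reported. Sacrifice at day 30.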

HCT-116 [5] = assay: Antitumor activity in human HCT116 tumor-bearing SCID mouse at 31 ug/kg bolus injection after 23 days relative to control; format: functional; outline: as §1
MDA-MB-231 = assay: Growth inhibition of MDA-MB-231 cells; format: functional, cell-based; conditions: Homo sapiens
Outline: (§2)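 Cells seeded at 5×10^4 per T25 flask in RPMI 1640 with 15% BCS, pen/strep and glutamine. After 3 days (log phase, 5×10^5 cells/flask), compound was added at 10 to 10^-5 μg/mL. After 3 more days, cells were trypsinized and viable and dead cells counted by 0.08% trypan blue exclusion. IC50 determined.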

HT-29 = assay: Growth inhibition of HT29 cells; format: functional, cell-based; conditions: Homo sapiens; outline: as §2
[6] = Growth inhibition of H125 cells; format: functional, cell-based; conditions: Homo sapiens, NCI-H125; outline: as §2
L1210 = assay: Growth inhibition of L1210 cells; format: functional, cell-based; conditions: Mus musculus; outline: as §2

SMILES: C=C(C)C[C@H](OC)[C@H](O)C(=O)N[C@@H](OC)C1C[C@@H](O)C(C)(C)[C@@H](C[C@H](O)[C@@H](C)[C@@H]2Cc3c(C)c(O)cc(O)c3C(=O)O2)O1 (stereo not given in full) [IRCINIASTATIN]
- Survival (HCT-116 [1]): 90%
- Survival (HCT-116 [2]): 90%
- Survival (HCT-116 [3]): 90%
- Activity (Mus musculus): Toxic
- Activity (HCT-116 [4]): 75%
- Activity (HCT-116 [5]): 86%
- IC50 (MDA-MB-231): 0.2 ng/mL (≈ 0.328 nM)
- IC50 (HT-29): 5 ng/mL (≈ 8.2 nM)
- IC50 [6]: 0.12 ng/mL (≈ 0.197 nM)
- IC50 (L1210): 0.18 ng/mL (≈ 0.295 nM)
